Consider 21 molecules from ChEMBL document CHEMBL2016483, “Discovery of novel and potent heterocyclic carboxylic acid derivatives as protein tyrosine phosphatase 1B inhibitors” (Bioorg Med Chem Lett, 2012).

In series [1] the target is T1, Tyrosine-protein phosphatase non-receptor type 1 (Homo sapiens, UniProt P18031).
T1 sequence (P18031 whole entry): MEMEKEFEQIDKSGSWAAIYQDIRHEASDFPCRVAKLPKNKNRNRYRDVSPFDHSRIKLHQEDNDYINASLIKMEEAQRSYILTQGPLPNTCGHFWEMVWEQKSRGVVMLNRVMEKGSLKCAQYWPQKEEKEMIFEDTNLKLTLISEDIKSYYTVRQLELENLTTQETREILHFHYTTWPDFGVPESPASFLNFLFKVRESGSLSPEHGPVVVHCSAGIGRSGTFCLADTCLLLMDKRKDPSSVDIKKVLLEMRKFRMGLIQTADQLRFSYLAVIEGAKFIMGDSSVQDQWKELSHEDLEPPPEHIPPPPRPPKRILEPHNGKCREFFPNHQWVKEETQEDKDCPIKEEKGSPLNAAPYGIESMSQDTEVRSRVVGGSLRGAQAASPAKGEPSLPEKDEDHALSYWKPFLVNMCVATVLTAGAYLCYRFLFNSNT
Kind of series: Inhibition of human recombinant PTP1B expressed in Escherichia coli using para-nitrophenyl phosphate as substrate preincubated for 30 mins followed by substrate addition measured by […] analysis.

Another series relates to Liver. Nature of the series: Metabolic stability of the compound in mouse liver microsomes assessed as metabolic rate at 1 uM after 30 mins by LC-MS-MS analysis. Format: ADME, Microsome. As to conditions: 0.5 h. An outline of the steps:
(§1)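 Mouse and rat liver microsomes, metabolic rate read at 30 min. Stable was defined as metabolic rate <0.1 nmol/min/mg or 80% remaining at 30 min.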

Series [2] can be described thus: Apparent permeability by PAMPA assay. It counts as ADME.
Series [3] deals with T2, Tyrosine-protein phosphatase non-receptor type 2 (Homo sapiens) (UniProt P17706).
T2 sequence (whole entry): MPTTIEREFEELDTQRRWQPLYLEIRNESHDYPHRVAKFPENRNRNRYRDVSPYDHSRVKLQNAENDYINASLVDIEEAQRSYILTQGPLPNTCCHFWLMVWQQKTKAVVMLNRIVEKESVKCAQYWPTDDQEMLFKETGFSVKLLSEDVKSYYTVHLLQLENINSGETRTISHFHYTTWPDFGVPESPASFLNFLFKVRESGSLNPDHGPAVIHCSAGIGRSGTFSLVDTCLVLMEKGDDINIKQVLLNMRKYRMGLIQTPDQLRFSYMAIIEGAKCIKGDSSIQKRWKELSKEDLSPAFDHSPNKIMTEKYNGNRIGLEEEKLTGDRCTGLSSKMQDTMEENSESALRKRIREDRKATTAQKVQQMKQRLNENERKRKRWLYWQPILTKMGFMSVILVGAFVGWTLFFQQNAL
Nature of the series: Inhibition of TCPTP using para-nitrophenyl phosphate as substrate at 100 uM preincubated for 30 mins followed by substrate addition measured by […] analysis. Summed up: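 TCPTP counter-screen in the same pNPP assay format, tested at 100 µM. Read as percent inhibition.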

Another series has as its system Liver microsomes. Kind of series: Metabolic stability of the compound in rat liver microsomes assessed as metabolic rate at 1 uM after 30 mins by LC-MS-MS analysis. Format: ADME, Microsome. As to conditions: 0.5 h. Summed up:
as §1
For orientation: Liver microsomes are a subcellular fraction often used to study metabolism.

The nature of series [4]: Tmax in C57BL/6J mouse at 30 mg/kg, po. Format: ADME, organism-based. Details: dose 30 mg/kg, route oral. As to conditions: in vivo.
Series [5] has as its target T3, Tyrosine-protein phosphatase non-receptor type 1 (Homo sapiens) (UniProt P18031).
T3 sequence (whole entry): T1 sequence (P18031 whole entry)
Nature of the series: Non-competitive inhibition of human recombinant PTP1B-mediated para-nitrophenyl phosphate hydrolysis preincubated for 30 mins measured by spectrophotometric analysis.

A short description of series [6]: Cmax in C57BL/6J mouse at 30 mg/kg, po. It counts as ADME, organism-based. Further details: dose 30 mg/kg, route oral. As to conditions: in vivo.
Series [7] is described as follows: AUC (0 to t) in C57BL/6J mouse at 3 mg/kg, iv. As to conditions: plasma. Details: dose 3 mg/kg, route intravenous. It counts as ADME, organism-based.
A short description of series [8]: Elimination half life in C57BL/6J mouse at 3 mg/kg, iv. Format: ADME, organism-based. Details: dose 3 mg/kg, route intravenous. The following applies: in vivo, read-out: beta t1/2 (converted).
The nature of series [9]: Tmax in C57BL/6J mouse at 3 mg/kg, iv. The following applies: in vivo. Further details: dose 3 mg/kg, route intravenous. Format: ADME, organism-based.
Series [10] in a line: Volume of distribution at steady state in C57BL/6J mouse at 3 mg/kg, iv. It counts as ADME, organism-based. Further details: dose 3 mg/kg, route intravenous. The following applies: in vivo, read-out: Vdss.
Series [11] in a line: Clearance in C57BL/6J mouse at 3 mg/kg, iv. The following applies: in vivo. Further details: dose 3 mg/kg, route intravenous. It counts as ADME, organism-based.
The nature of series [12]: Oral bioavailability in C57BL/6J mouse at 30 mg/kg. It counts as ADME, organism-based. As to conditions: in vivo.
Series [13] is described as follows: Cmax in C57BL/6J mouse at 3 mg/kg, iv. It counts as ADME, organism-based. Further details: dose 3 mg/kg, route intravenous. The following applies: in vivo.
The nature of series [14]: AUC (0 to t) in C57BL/6J mouse at 30 mg/kg, po. Format: ADME, organism-based. Further details: dose 30 mg/kg, route oral. The following applies: plasma.
Series [15] can be described thus: Apparent permeability across human Caco2 cells. Format: ADME, cell-based. The following applies: Caco-2. On the technique in general: Caco-2 monolayers are a common model of the intestinal barrier.

Activity calls are given as the source filed them.

For the molecule `O=C(O)c1cc(-c2ccc(CC(C(=O)c3ccccc3)c3ccccc3)cc2)n[nH]1` (stereo not drawn), the Ki in [1] was determined as 16.3 µM.
Same read-out and setting: as for `O=C(O)C1CCN(c2ccc(CC(C(=O)c3ccccc3)c3ccccc3)cc2)C1=O` (stereo not drawn), the figure is 5.1 µM.
Take `COc1ccc(-c2noc(C(Cc3ccc(-c4cc(C(=O)O)on4)cc3)c3ccc(F)cc3)n2)cc1` (stereo not drawn): the Drug metabolism in the series on Liver is 0 nmol/min/mg; in the series on Liver microsomes, 0.01 nmol/min/mg. Moreover, the Ki in [1] turned out to be 0.4 µM. Further, in [2], the Papp came out at 4 ×10⁻⁶ cm/s. For the same molecule, the inhibition in series [3] is below 10%.
Turning to `O=C(O)c1coc(-c2ccc(CC(C(=O)c3ccccc3)c3ccccc3)cc2)n1` (stereo not drawn), the Ki in series [1] was 7.8 µM.
On the same count and under the same terms, as for `Cn1nc(-c2ccc(CC(C(=O)c3ccccc3)c3ccccc3)cc2)cc1C(=O)O` (stereo not drawn), the figure is 7.8 µM.
The same measure, in the same setting: in the case of `O=C(O)C1CC(=O)N(c2ccc(CC(C(=O)c3ccccc3)c3ccccc3)cc2)C1` (stereo not drawn) it was 7.7 µM.
For the molecule `COc1ccc(C(Cc2ccc(-c3cc(C(=O)O)on3)cc2)c2nc(-c3ccc(Cl)cc3)no2)cc1` (stereo not drawn), the figures for the Tmax in [4] and in [9] were 1 h and 4.98 min, respectively. For the same molecule, in series [5], the inhibition result is “Active”. Also, the Cmax is 1340 nM in [6] and 1870 nM in [13]. Besides, the Drug metabolism in the series on Liver worked out at 0 nmol/min/mg; in the series with Liver microsomes, 0.03 nmol/min/mg. The results for the AUC(0-t) in [7] and in [14] were 0.98 µM·h and 3.6 µM·h, respectively. Also, in series [8], the half-life is 1.08 h. Besides, in series [1], the Ki was determined as 0.3 µM. Moreover, the Papp in [2] is 48 ×10⁻⁶ cm/s. Further, the Vd in series [10] turned out to be 4 L/kg. The same molecule showed an inhibition in series [3] below 10%. In series [11], this molecule returned a clearance of 99 mL/min/kg. Besides, the bioavailability in series [12] worked out at 36%.
Consider `O=C(O)c1csc(-c2ccc(CC(c3ccc(F)cc3)c3nc(-c4cccc(F)c4)no3)cc2)n1` (stereo not drawn), for which the values for the Drug metabolism with Liver and in the series on Liver microsomes were 0 nmol/min/mg and 0.01 nmol/min/mg, respectively. The Ki in series [1] is 0.5 µM. Besides, the Papp in [2] was 10 ×10⁻⁶ cm/s.
As to `O=C(O)c1cc(-c2ccc(CC(C(=O)c3ccccc3)c3ccccc3)cc2)no1` (stereo not drawn), the Drug metabolism amounted to 0.06 nmol/min/mg with Liver and 0.02 nmol/min/mg in the series on Liver microsomes. For the same molecule, in series [1], the inhibition constant Ki is 1.1 µM. In series [2], the Papp was 103 ×10⁻⁶ cm/s. In [3], this molecule returned an inhibition below 10%.
On to `O=C(O)c1cc(-c2ccc(CC(C(=O)c3ccc(Cl)cc3)c3ccc(F)c(F)c3)cc2)no1` (stereo not drawn), for which the values for the Tmax in series [4] and in series [9] were 1 h and 4.98 min, respectively. The Cmax in series [6] came out at 1900 nM; in [13], 4500 nM. The Drug metabolism in the series with Liver and with Liver microsomes was 0 nmol/min/mg each time. Moreover, the results for the AUC(0-t) in series [7] and in series [14] were 2.4 µM·h and 3 µM·h, respectively. Besides, the half-life in series [8] was 1.9 h. Moreover, in [1], the Ki was found to be 0.8 µM. Moreover, the apparent permeability coefficient (Papp) in [2] is 168 ×10⁻⁶ cm/s. The Vd in [10] worked out at 4 L/kg. The molecule further yielded an inhibition in series [3] below 10%. This molecule also gave a clearance in series [11] of 38 mL/min/kg. In addition, the bioavailability in series [12] was 13%.
With `O=C(O)c1csc(-c2ccc(CC(C(=O)c3ccccc3)c3ccccc3)cc2)n1` (stereo not drawn), the Drug metabolism was 0.05 nmol/min/mg with Liver and 0.02 nmol/min/mg with Liver microsomes. In addition, in series [1], the Ki came out at 1.2 µM. Further, in series [2], the Papp came out at 85 ×10⁻⁶ cm/s.
Turning to `O=C(O)c1onc(-c2ccc(CC(C(=O)c3ccccc3)c3ccccc3)cc2)c1C(=O)O` (stereo not drawn), in [1], the Ki amounted to 40 µM.
As to `O=C(O)c1csc(-c2ccc(CC(C(=O)c3ccc(Cl)cc3)c3ccc(F)c(F)c3)cc2)n1` (stereo not drawn), the Ki in [1] came to 0.6 µM. Further, in series [3], the inhibition is below 10%.
`O=C(O)c1ccc(-c2ccc(CC(C(=O)c3ccccc3)c3ccccc3)cc2)[nH]1` (stereo not drawn): the Ki in [1] is 2.9 µM.
Turning to `COC(=O)c1c(O)cccc1OC/C=C/c1ccc(F)c(-c2cc(C(=O)O)no2)c1`, the apparent permeability coefficient (Papp) in series [15] was above 1 ×10⁻⁶ cm/s.
Consider `O=C(O)c1cc(-c2ccc(CC(C(=O)c3ccc(F)c(F)c3)c3ccc(F)cc3)cc2)no1` (stereo not drawn), for which the results for the Drug metabolism in the series with Liver and in the series with Liver microsomes were 0 nmol/min/mg and 0.01 nmol/min/mg, respectively. Moreover, in series [1], the inhibition constant Ki came to 1.4 µM. The Papp in [2] worked out at 16 ×10⁻⁶ cm/s.
On to `O=C(O)c1cc(-c2ccc(CC(C(=O)c3cc(F)cc(F)c3)c3ccc(F)cc3)cc2)no1` (stereo not drawn), for which, in series [1], the Ki amounted to 2.4 µM.
As to `O=C(O)c1cc(-c2ccc(CC(c3ccccc3)c3nc(-c4ccccc4)no3)cc2)no1` (stereo not drawn), the figures for the Tmax in [4] and in [9] were 1 h and 4.8 min, respectively. The Cmax worked out at 7200 nM in series [6] and 1500 nM in series [13]. For the same molecule, the figures for the Drug metabolism with Liver and in the series on Liver microsomes were 0.04 nmol/min/mg and 0.03 nmol/min/mg, respectively. Also, the results for the AUC(0-t) in [7] and in series [14] were 1.8 µM·h and 13 µM·h, respectively. Also, the half-life in series [8] was 1 h. The inhibitory constant (Ki) in series [1] was 4 µM. In series [2], the Papp was found to be 45 ×10⁻⁶ cm/s. The Vd in series [10] was determined as 4.8 L/kg. Further, the inhibition in [3] is below 10%. The molecule also displayed a clearance in [11] of 63 mL/min/kg. Besides, in series [12], the bioavailability amounted to 70%.
With `COc1ccc(C(Cc2ccc(-c3nc(C(=O)O)cs3)cc2)c2nc(-c3cccc(F)c3)no2)cc1` (stereo not drawn), the Drug metabolism in the series with Liver is 0 nmol/min/mg; in the series with Liver microsomes, 0.04 nmol/min/mg. The Ki in series [1] turned out to be 0.5 µM. Besides, the Papp in series [2] was 6 ×10⁻⁶ cm/s.
Consider `O=C(O)c1csc(-c2ccc(CC(C(=O)c3ccc(F)c(F)c3)c3ccc(F)cc3)cc2)n1` (stereo not drawn), for which the inhibition constant Ki in series [1] stood at 1.8 µM.
Take `O=C(O)c1cc(-c2ccc(CC(C(=O)c3ccc(F)cc3)c3ccc(F)cc3)cc2)no1` (stereo not drawn): the Drug metabolism in the series with Liver came to 0.01 nmol/min/mg; in the series on Liver microsomes, 0.02 nmol/min/mg. Further, the Ki in [1] turned out to be 1.5 µM. Further, in series [2], the Papp stood at 8 ×10⁻⁶ cm/s.

What is called Ki is the equilibrium dissociation constant of an inhibitor or competing ligand from its target. As usually defined, the Papp is the rate of passage across a membrane or cell layer, normalised by area and donor concentration. What is called inhibition is how much of the control response was suppressed. For orientation: Tmax means the time from dosing to the highest level. A word on the Cmax: it is the highest concentration seen after dosing. As a reminder, the AUC(0-t) is exposure summed from dosing to a finite time, without extrapolation to infinity. Lower therefore signals less exposure. Broadly, the clearance is the volume of plasma or blood freed of the substance per unit of time. Low values mean a low capacity for elimination, high ones a high capacity for elimination. What is called bioavailability is dose-corrected exposure relative to a reference, in per cent.
